Folding enthalpy and Tm data for 30 sequences are collected here from the array DNA melting data of Ke et al. (doi:10.1101/2024.01.08.574731).

Data set [1] can be described thus: folding enthalpy; higher = less favourable; fluorescence melt of hairpins on a sequencing array, two-state fit. The note with it: sodium 0.088 M. In a few lines:
(§1)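 Melting temperature and folding enthalpy were derived from bootstrapped two-state fits. The fitted temperatures were raised by 9.35 °C to agree with UV melts, and four replicates were combined by inverse variance. The underlying data were Cy3 fluorescence images of library hairpins, with annealed Cy3 and quencher oligos, on a sequenced MiSeq flow cell in 50 mM Na-HEPES pH 8.0, 25 mM NaCl, taken in 2.5 °C steps up to 60 °C, normalised to pre-quench Cy3 and to control constructs.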

The nature of data set [2]: melting temperature; fluorescence melt of hairpins on a sequencing array, two-state fit, raised by 9.35 °C to match UV melts. The note with it: sodium 0.088 M. In a few lines: as §1

Turning to GTGAGCCGAAAGGCACAC (((.(((....))).))), the folding enthalpy in data set [1] is -28.9 kcal/mol. In addition, in data set [2], the Tm turned out to be 59.8 °C.

Turning to GTGAGCGAAAGCTACCAC ((((((....)))..))), the folding enthalpy in data set [1] is -10.5 kcal/mol. In data set [2], the Tm was determined as 35.9 °C.

As to GTGAGCGAAAGCTCCAC ((((((....))).))), in data set [1], the folding enthalpy was -11.3 kcal/mol. The Tm in data set [2] was 48.3 °C.

As for GTGAGCGAAAGCTCGCAC ((((((....)))..))), the folding enthalpy in data set [1] is -11.7 kcal/mol. Moreover, the Tm in data set [2] was determined as 55.1 °C.

On to GTGAGCGAAAGCTTCAC ((((((....))).))), for which the folding enthalpy in data set [1] is -19.1 kcal/mol. In addition, the Tm in data set [2] was determined as 50.9 °C.

Take GTGAGCGAAAGCTTTCAC ((((((....)))..))): in data set [1], the folding enthalpy was -10.7 kcal/mol. For the same sequence, in data set [2], the Tm was found to be 32.3 °C.

Turning to GTGAGCGGAAACACTCAC (((((.(....).))))), in data set [1], the folding enthalpy is -43.7 kcal/mol. For the same sequence, the Tm in data set [2] was 47.7 °C.

In the case of GTGAGCGGAAACGCTCGC (.(((((....))))).), the folding enthalpy in data set [1] was -18.4 kcal/mol. Also, in data set [2], the Tm was determined as 62.7 °C.

Regarding GTGAGCGGAAACGTTCAC ((((.((....)).)))), the folding enthalpy in data set [1] is -41.2 kcal/mol. Further, the Tm in data set [2] is 52.8 °C.

As to GTGAGGGGAAACCCTTAC ((.((((....)))).)), in data set [1], the folding enthalpy was -26.7 kcal/mol. The Tm in data set [2] came to 44.5 °C.

As for GTGAGTCCGAAAGGACAC (((..(((....)))))), in data set [1], the folding enthalpy is -13.1 kcal/mol. In addition, the Tm in data set [2] worked out at 49.6 °C.

Consider GTGAGTGGAAACACTTGC (..((((....))))..), for which the folding enthalpy in data set [1] was -23.9 kcal/mol. In addition, the Tm in data set [2] turned out to be 36.4 °C.

On to GTGATACGAAAGTACAC (((.(((....)))))), for which the folding enthalpy in data set [1] was -25.8 kcal/mol. Further, the Tm in data set [2] is 43.7 °C.

Regarding GTGATAGGAAACCATCAC (((((.(....).))))), the folding enthalpy in data set [1] is -34.9 kcal/mol. In data set [2], the Tm is 39.3 °C.

As to GTGATAGGAAACTATTAC ((.((((....)))).)), the folding enthalpy in data set [1] is -25.8 kcal/mol. For the same sequence, in data set [2], the Tm was 34.1 °C.

Turning to GTGATCCGAAAGGAACAC (((.(((....))).))), the folding enthalpy in data set [1] was -27.5 kcal/mol. For the same sequence, the Tm in data set [2] came to 53.6 °C.

For the sequence GTGATCGAAAGATGACAC ((((((....)))..))), the folding enthalpy in data set [1] was -16.2 kcal/mol. Also, in data set [2], the Tm was found to be 33.4 °C.

With GTGATCGCGAAAGCGCAC (((..(((....)))))), the folding enthalpy in data set [1] was -12.6 kcal/mol. For the same sequence, the Tm in data set [2] worked out at 35.6 °C.

With GTGATCGGAAACGATCAC (((((((....))))))), the folding enthalpy in data set [1] is -42.3 kcal/mol. In addition, the Tm in data set [2] was determined as 68.6 °C.

On to GTGATCGGAAACGATTAC ((.((((....)))).)), for which the folding enthalpy in data set [1] was -24.4 kcal/mol. In data set [2], the Tm came to 48.2 °C.

For GTGATGACGAAAGTCCAC (((..(((....)))))), in data set [1], the folding enthalpy was -18.4 kcal/mol. Besides, the Tm in data set [2] came out at 35.1 °C.

As for GTGATGGGAAACTATCAC (((((.(....).))))), the folding enthalpy in data set [1] was -32.2 kcal/mol. The Tm in data set [2] was 45.6 °C.

For the sequence GTGATTCCGAAAGGACAC (((..(((....)))))), the folding enthalpy in data set [1] was -15.3 kcal/mol. Also, in data set [2], the Tm was determined as 31.1 °C.

For GTGATTGGAAACAGTCAC ((((.((....)).)))), in data set [1], the folding enthalpy was -36.6 kcal/mol. For the same sequence, the Tm in data set [2] is 45.4 °C.

GTGCAACGAAAGTTCAC (((.(((....)))))): the folding enthalpy in data set [1] is -13.2 kcal/mol. The Tm in data set [2] was 45.7 °C.

As to GTGCAACGAAAGTTTCAC (((.(((....))).))), the folding enthalpy in data set [1] was -21.4 kcal/mol. The Tm in data set [2] was 41 °C.

GTGCACGAAAGTGAACAC ((((((....)))..))): the folding enthalpy in data set [1] is -15.4 kcal/mol. The Tm in data set [2] came to 52 °C.

For the sequence GTGCACGAAAGTGAGCAC ((((((....)))..))), the folding enthalpy in data set [1] is -32.4 kcal/mol. In addition, the Tm in data set [2] came to 51.6 °C.

With GTGCACGAAAGTGTCAC ((((((....))).))), the folding enthalpy in data set [1] is -22.3 kcal/mol. Further, the Tm in data set [2] stood at 54.5 °C.

With GTGCACGAAAGTGTGCAC ((((((....)))..))), in data set [1], the folding enthalpy was -34 kcal/mol. Besides, the Tm in data set [2] amounted to 62.6 °C.
